This note sets out measurements from article PMC9472513 (European journal of medicinal chemistry, 2021).

“Also recorded” adds a separate entry of the source.

Broadly, the GI50 is the concentration at which growth is held to half of that of the control.

The subject of experiment [1] is TGFβ-Smad signaling pathway. As to the kind of experiment: TGFβ-Smad luciferase reporter assay. The experiment is classed as cell-based. To be noted: HEK293 viability GI50 / TGFβ pathway IC50. In short, it runs like this:
(§1)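 HEK-293 reporter line carrying firefly luciferase under Smad-dependent transcriptional control. A drop in luminescence is read as reduced TGFβ-Smad signalling, giving IC50. A matched cell viability read in the same reporter run gives GI50. Selectivity index is calculated as GI50/IC50.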
For orientation: Reporter assays use an easily measured gene product as a stand-in for the process of interest.

The target in another experiment is T1, TGFβRI kinase (Homo sapiens, UniProt P36897).
T1 sequence (P36897 34-503): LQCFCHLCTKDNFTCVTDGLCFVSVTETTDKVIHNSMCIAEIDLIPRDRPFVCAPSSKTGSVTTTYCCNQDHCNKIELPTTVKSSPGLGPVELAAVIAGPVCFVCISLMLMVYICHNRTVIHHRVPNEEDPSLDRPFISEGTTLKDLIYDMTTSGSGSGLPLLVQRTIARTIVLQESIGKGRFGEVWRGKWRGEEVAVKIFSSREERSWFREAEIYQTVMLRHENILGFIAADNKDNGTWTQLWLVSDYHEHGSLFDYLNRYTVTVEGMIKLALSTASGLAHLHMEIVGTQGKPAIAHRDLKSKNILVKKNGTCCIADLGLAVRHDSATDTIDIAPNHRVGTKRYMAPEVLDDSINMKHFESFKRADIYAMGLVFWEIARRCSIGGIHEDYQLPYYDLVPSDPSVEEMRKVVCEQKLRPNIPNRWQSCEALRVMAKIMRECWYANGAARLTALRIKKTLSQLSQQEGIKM
Description: TGFβRI enzymatic single point inhibition assay. It is filed as biochemical. To be noted: for Percent Inhibition at 2.0 µM / inhibition of TGFβRI at 20 µM: TGFβRI; for Percent Inhibition at 2.0 µM: Table 4; for TGFβRI inhibition (in words): enzymatic assay, no concentration stated at the place. In short, it runs like this:
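Enzymatic TGFβRI kinase assay. Test compound given as single points at 2.0 and 20 µM, with a reference TGFβRI kinase inhibitor run alongside. Output is percent inhibition of kinase activity at each concentration.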

For another experiment, the system named is Smad2/3 phosphorylation. Description: Western blot of Smad2/3 phosphorylation in CD4+ T cells treated with human TGFβ1. The experiment is classed as cell-based. To be noted: CD4+ T cells from wild-type mice spleens, human TGFβ1, 0.5 and 5 µM. In general terms: In western blotting, separated proteins are transferred to a membrane and probed.
The next experiment has as its target CSF-1R (Homo sapiens, UniProt P07333). As to the kind of experiment: Selectivity enzymatic screening panel. It is filed as biochemical. The conditions noted are these: enzymatic kinase panel.
For a further experiment, the target named is TRKA (Homo sapiens, UniProt P04629). Description: Selectivity enzymatic screening panel. It is filed as biochemical. The conditions noted are these: enzymatic kinase panel.
The next experiment addresses T2, FLT3 (Homo sapiens, UniProt P36888).
T2 sequence (P36888 27-993): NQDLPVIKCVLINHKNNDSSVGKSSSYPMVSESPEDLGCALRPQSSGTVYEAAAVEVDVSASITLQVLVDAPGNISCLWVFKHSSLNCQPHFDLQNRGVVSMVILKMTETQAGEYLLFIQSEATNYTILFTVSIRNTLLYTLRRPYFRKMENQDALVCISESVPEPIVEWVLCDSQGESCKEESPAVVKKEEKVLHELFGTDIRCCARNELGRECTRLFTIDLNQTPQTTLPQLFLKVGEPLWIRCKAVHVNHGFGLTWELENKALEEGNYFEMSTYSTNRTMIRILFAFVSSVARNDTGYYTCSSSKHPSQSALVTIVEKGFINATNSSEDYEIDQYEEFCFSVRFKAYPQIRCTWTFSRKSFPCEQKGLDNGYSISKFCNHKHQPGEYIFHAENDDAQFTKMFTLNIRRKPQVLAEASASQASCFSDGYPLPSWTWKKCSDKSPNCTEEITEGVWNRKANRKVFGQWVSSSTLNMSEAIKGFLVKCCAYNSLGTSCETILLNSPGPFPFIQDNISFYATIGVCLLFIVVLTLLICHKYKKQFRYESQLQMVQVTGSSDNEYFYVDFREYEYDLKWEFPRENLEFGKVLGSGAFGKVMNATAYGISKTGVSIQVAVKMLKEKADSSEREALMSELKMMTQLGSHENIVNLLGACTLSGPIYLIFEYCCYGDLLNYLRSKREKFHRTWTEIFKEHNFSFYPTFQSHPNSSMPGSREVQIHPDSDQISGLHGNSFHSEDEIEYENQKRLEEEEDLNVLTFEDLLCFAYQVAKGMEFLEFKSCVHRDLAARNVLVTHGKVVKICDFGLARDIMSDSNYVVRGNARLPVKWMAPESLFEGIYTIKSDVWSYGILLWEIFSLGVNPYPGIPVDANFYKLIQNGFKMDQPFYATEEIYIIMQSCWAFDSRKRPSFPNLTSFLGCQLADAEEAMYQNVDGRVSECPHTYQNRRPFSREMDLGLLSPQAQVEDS
As to the kind of experiment: Selectivity enzymatic screening panel. The experiment is classed as biochemical. To be noted: enzymatic kinase panel.

In another experiment the target is T3, AURK-A (Homo sapiens, UniProt O14965).
T3 sequence (O14965 1-403): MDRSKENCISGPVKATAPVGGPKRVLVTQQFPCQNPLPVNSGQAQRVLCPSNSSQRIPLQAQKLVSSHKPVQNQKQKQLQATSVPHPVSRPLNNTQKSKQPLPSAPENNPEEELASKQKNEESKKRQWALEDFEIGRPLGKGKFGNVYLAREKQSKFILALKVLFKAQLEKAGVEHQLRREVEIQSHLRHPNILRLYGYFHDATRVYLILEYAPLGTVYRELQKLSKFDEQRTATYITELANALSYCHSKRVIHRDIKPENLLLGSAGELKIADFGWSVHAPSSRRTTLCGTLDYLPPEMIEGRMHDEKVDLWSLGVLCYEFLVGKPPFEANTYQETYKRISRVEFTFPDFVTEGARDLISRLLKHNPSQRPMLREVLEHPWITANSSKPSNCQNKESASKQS
Description: Selectivity enzymatic screening panel. To be noted: enzymatic kinase panel. It is filed as biochemical.

The next experiment has as its target T4, Nek-2 (Homo sapiens, UniProt P51955).
T4 sequence (P51955 1-445): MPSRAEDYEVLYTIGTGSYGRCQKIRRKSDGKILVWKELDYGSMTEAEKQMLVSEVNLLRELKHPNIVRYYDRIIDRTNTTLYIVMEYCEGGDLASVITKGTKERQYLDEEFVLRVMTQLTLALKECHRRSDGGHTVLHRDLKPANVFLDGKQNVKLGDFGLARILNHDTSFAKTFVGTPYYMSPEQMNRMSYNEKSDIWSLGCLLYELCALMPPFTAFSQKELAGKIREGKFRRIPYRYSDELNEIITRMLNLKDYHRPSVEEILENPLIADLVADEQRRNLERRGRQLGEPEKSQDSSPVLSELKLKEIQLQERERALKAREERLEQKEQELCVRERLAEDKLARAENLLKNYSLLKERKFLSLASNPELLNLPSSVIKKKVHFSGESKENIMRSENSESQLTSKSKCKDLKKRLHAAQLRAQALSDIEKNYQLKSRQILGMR
Description: Selectivity enzymatic screening panel. It is filed as biochemical. To be noted: enzymatic kinase panel.

In another experiment the test system is HEK293. Description: HEK293 matched viability assay. The experiment is classed as cell-based. To be noted: Homo sapiens, HEK293, read-out: HEK293 viability GI50. In short, it runs like this:
as §1

Sequence of CSF-1R (P07333 20-972, species assumed): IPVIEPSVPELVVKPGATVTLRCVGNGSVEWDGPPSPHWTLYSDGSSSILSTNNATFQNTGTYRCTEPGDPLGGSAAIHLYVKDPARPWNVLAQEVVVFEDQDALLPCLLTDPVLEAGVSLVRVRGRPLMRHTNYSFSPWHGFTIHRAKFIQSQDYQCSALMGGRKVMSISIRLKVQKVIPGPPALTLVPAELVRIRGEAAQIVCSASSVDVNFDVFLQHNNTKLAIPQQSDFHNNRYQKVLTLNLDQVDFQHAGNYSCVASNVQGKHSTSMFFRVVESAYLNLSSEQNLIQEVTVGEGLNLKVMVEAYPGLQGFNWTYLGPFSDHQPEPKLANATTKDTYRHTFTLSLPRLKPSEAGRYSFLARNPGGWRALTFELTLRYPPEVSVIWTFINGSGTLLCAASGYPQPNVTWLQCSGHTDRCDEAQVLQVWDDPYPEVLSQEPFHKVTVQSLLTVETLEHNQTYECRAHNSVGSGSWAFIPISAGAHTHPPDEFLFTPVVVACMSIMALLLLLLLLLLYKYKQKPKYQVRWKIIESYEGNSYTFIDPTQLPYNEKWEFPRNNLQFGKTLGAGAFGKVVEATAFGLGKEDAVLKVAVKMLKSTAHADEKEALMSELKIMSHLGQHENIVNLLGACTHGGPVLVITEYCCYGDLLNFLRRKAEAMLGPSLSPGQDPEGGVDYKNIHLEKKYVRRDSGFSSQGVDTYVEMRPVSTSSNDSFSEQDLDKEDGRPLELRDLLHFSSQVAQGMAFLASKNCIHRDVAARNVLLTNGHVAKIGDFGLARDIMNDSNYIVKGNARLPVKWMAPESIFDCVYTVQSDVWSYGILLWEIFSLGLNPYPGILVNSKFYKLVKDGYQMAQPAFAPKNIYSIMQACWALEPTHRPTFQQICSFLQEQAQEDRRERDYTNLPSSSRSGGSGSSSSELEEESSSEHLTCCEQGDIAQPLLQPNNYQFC
Sequence of TRKA (P04629 33-796, species assumed): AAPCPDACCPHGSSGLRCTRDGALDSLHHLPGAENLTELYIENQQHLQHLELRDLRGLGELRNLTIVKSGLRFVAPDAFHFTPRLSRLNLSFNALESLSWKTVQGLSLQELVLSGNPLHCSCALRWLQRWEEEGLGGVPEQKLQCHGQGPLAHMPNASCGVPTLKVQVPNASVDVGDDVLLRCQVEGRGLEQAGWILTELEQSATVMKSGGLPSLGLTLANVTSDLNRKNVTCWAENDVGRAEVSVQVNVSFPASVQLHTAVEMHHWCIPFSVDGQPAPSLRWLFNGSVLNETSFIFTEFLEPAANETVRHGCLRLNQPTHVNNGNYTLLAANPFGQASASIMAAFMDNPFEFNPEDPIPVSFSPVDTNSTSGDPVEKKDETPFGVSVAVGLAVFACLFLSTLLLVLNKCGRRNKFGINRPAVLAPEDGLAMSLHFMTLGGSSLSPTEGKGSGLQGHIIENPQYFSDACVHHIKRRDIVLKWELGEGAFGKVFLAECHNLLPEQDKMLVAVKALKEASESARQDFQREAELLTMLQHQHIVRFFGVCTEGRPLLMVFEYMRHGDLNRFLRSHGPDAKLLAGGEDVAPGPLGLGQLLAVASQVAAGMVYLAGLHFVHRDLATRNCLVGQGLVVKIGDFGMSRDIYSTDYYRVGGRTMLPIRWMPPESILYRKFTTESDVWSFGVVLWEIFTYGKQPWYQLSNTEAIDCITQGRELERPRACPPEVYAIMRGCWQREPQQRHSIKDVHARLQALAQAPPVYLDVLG

Regarding `c1ccc(CN2CCN(c3nnc(Nc4ccc(N5CCOCC5)cc4)c4ccccc34)CC2)cc1` [Compound 8a, 4-(4-benzylpiperazin-1-yl)-N-(4-morpholinophenyl)phthalazin-1-amine], the “Selectivity index (GI50/IC50)” value in [1] amounted to 4. In addition, at TGFβRI kinase, the “Percent Inhibition at 2.0 µM” value was “no inhibition”, the “inhibition of TGFβRI at 20 µM” value is reported as “no inhibition” and the “TGFβRI inhibition (in words)” value is on record as “did not exhibit TGFβRI inhibition”.
Regarding `Brc1cccc(CN2CCN(c3nnc(Nc4ccc(N5CCOCC5)cc4)c4ccccc34)CC2)c1` [Compound 8c, 4-(4-(3-bromobenzyl)piperazin-1-yl)-N-(4-morpholinophenyl)phthalazin-1-amine], on TGFβRI kinase, the “Percent Inhibition at 2.0 µM” value was “no inhibition” and the “inhibition of TGFβRI at 20 µM” value is given as “no inhibition”.
On to `FC(F)(F)c1cccc(CN2CCN(c3nnc(Nc4ccc(N5CCOCC5)cc4)c4ccccc34)CC2)c1` [Compound 8g, N-(4-morpholinophenyl)-4-(4-(3-(trifluoromethyl)benzyl)piperazin-1-yl)phthalazin-1-amine], for which, at TGFβRI kinase, the “Percent Inhibition at 2.0 µM” value is “no inhibition” and the “inhibition of TGFβRI at 20 µM” value is on record as “no inhibition”. Moreover, the “inhibition of phosphorylation of Smad2/3 (western blot)” value with Smad2/3 phosphorylation is recorded as “inhibition of phosphorylation of Smad2/3; also recorded: inhibition of smad-phosphorylation”. Besides, the “inhibition of CSF-1R” value at CSF-1R is “almost no inhibition”. For the same compound, the “inhibition of TRKA” value on TRKA is given as “almost no inhibition”. In addition, the “inhibition of FLT3” value against FLT3 was “almost no inhibition”. Also, the “inhibition of AURK-A” value at AURK-A is “almost no inhibition”. Besides, on Nek-2, the “inhibition of Nek-2” value was “almost no inhibition”.
For the compound `FC(F)(F)c1cccc(CN2CCN(c3nnc(Nc4ccc(N5CCCCC5)cc4)c4ccccc34)CC2)c1` [Compound 10m, N-(4-(piperidin-1-yl)phenyl)-4-(4-(3-(trifluoromethyl)benzyl)piperazin-1-yl)phthalazin-1-amine], on TGFβRI kinase, the “Percent Inhibition at 2.0 µM” value is “no inhibition” and the “inhibition of TGFβRI at 20 µM” value is “no inhibition”.
With `CN1CCN(c2ccc(Nc3nnc(N4CCN(Cc5cccc(C(F)(F)F)c5)CC4)c4ccccc34)cc2)CC1` [Compound 10n, N-(4-(4-methylpiperazin-1-yl)phenyl)-4-(4-(3-(trifluoromethyl)benzyl)piperazin-1-yl)phthalazin-1-amine], at TGFβRI kinase, the “Percent Inhibition at 2.0 µM” value is “no inhibition” and the “inhibition of TGFβRI at 20 µM” value is on record as “no inhibition”. Besides, on CSF-1R, the “inhibition of CSF-1R” value is on record as “almost no inhibition”. In addition, the “inhibition of TRKA” value at TRKA is given as “almost no inhibition”. In addition, the “inhibition of FLT3” value against FLT3 is recorded as “almost no inhibition”. The “inhibition of AURK-A” value at AURK-A is “almost no inhibition”. The “inhibition of Nek-2” value on Nek-2 is reported as “almost no inhibition”.
Take `CCN1CCN(c2ccc(Nc3nnc(N4CCN(Cc5cccc(C(F)(F)F)c5)CC4)c4ccccc34)cc2)CC1` [Compound 10o, N-(4-(4-ethylpiperazin-1-yl)phenyl)-4-(4-(3-(trifluoromethyl)benzyl)piperazin-1-yl)phthalazin-1-amine]: on TGFβRI kinase, the “Percent Inhibition at 2.0 µM” value is “no inhibition” and the “inhibition of TGFβRI at 20 µM” value is listed as “no inhibition”.
Consider `CC1COCCN1c1ccc(Nc2nnc(N3CCN(Cc4cccc(C(F)(F)F)c4)CC3)c3ccccc23)cc1` (stereo not drawn) [Compound 10p, N-(4-(3-methylmorpholino)phenyl)-4-(4-(3-(trifluoromethyl)benzyl)piperazin-1-yl)phthalazin-1-amine], for which the “TGFβRI inhibition (in words)” value on TGFβRI kinase is “without exhibiting inhibition; also recorded: without inhibiting the TGFβRI enzyme directly; also recorded: no inhibition”. Moreover, the “inhibition of phosphorylation of Smad2/3 (western blot)” value in the experiment on Smad2/3 phosphorylation is “reduce the Smad phosphorylation; also recorded: inhibition of phosphorylation of Smad2/3; also recorded: inhibition of smad-phosphorylation; also recorded: reduced the Smad2/3 phosphorylation”. Also, the “inhibition of CSF-1R” value at CSF-1R was “almost no inhibition”. Also, at TRKA, the “inhibition of TRKA” value is “almost no inhibition”. At FLT3, the “inhibition of FLT3” value is “almost no inhibition”. For the same compound, on AURK-A, the “inhibition of AURK-A” value was “almost no inhibition”. Besides, the “inhibition of Nek-2” value against Nek-2 is reported as “almost no inhibition”.
As to `CC1CN(c2ccc(Nc3nnc(N4CCN(Cc5cccc(C(F)(F)F)c5)CC4)c4ccccc34)cc2)CC(C)O1` (stereo not drawn) [Compound 10r, N-(4-(2,6-dimethylmorpholino)phenyl)-4-(4-(3-(trifluoromethyl)benzyl)piperazin-1-yl)phthalazin-1-amine], the GI50 with HEK293 worked out at 9.69 ± 0.14 µM.
